The target in one experiment is T1, Cytochrome P450 1A2 (Homo sapiens, UniProt P05177).
T1 sequence (P05177 whole entry): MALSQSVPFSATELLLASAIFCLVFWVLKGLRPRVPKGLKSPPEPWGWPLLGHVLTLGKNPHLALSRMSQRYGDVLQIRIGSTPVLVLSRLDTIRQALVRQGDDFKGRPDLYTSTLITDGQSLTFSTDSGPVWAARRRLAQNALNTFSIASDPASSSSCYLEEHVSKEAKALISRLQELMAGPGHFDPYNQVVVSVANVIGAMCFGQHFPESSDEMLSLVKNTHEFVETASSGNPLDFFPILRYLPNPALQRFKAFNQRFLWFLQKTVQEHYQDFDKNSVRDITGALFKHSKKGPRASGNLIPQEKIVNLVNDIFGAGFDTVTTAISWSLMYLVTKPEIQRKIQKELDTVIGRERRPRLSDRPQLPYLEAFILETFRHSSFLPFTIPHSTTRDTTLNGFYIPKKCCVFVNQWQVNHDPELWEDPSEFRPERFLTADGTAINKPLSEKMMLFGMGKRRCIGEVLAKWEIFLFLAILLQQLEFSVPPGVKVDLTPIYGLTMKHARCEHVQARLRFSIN
Nature of the experiment: Inhibition of CYP1A2 (unknown origin) using tacrin substrate. The class given is ADME. An outline of the steps: (§1)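 Human liver microsomes with probe substrate and an NADPH-regenerating system in 0.1 M potassium phosphate pH 7.4 at 37 °C, run in duplicate. Inhibitor at 0–20 μM (0–2.5 μM for one compound), eight concentrations. Reactions were stopped with acetonitrile/formic acid containing isotope-labelled internal standard, and metabolite area ratios were compared with and without inhibitor. IC50 was taken by linear interpolation between bracketing concentrations.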

The target in another experiment is Cytochrome P450 2C19 (Homo sapiens, UniProt P33261). Briefly: Inhibition of CYP2C19 (unknown origin) using (S)-mephentoin substrate. The class given is ADME. An outline of the steps:
as §1

Experiment [1] has as its target Macrophage metalloelastase (Homo sapiens) (UniProt P39900). Nature of the experiment: Inhibition of recombinant human MMP-12 using GRIGFL substrate up to 20 uM. A digest of the protocol: (§2)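 Outsourced microfluidic protease panel. Compound was preincubated with each protease for 30 min at 25 °C, then peptide substrate was added for 3 h at 25 °C and quenched with SDS/EDTA/iodoacetate. Substrate-to-product conversion was measured on LabChip. Compounds were tested singly in a 12-point 3-fold dilution series, top 20 μM (5 μM for two reference compounds).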

Another experiment concerns the target T2, Caspase-3 (Homo sapiens) (UniProt P42574).
T2 sequence (whole entry): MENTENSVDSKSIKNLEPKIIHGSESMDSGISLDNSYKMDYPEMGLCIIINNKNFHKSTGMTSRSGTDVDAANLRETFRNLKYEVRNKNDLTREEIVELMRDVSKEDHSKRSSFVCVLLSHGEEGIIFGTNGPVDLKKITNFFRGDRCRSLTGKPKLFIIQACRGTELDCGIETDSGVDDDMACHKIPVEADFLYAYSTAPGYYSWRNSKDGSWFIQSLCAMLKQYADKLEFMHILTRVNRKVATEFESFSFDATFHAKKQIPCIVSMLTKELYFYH
Briefly: Inhibition of recombinant human caspase 3 using DEVDAA substrate at up to 20 uM after 3 hrs. An outline of the steps:
as §2

Another experiment deals with T3, Caspase-5 (Homo sapiens) (UniProt P51878).
T3 sequence (whole entry): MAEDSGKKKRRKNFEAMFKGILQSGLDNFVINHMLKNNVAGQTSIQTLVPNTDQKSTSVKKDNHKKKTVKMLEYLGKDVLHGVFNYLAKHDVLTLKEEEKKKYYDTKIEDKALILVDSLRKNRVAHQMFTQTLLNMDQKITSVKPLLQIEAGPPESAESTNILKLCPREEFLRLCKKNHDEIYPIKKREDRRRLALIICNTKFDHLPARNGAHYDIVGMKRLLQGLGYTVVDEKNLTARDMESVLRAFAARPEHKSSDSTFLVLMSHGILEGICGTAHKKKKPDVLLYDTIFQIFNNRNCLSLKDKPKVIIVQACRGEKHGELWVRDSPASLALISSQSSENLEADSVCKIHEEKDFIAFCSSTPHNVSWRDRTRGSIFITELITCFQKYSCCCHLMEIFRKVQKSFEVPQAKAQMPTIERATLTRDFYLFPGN
Briefly: Inhibition of recombinant human caspase 5 using LEHDGP substrate at up to 20 uM after 3 hrs. A digest of the protocol:
as §2

The next experiment deals with T4, Caspase-6 (Homo sapiens) (UniProt P55212).
T4 sequence (whole entry): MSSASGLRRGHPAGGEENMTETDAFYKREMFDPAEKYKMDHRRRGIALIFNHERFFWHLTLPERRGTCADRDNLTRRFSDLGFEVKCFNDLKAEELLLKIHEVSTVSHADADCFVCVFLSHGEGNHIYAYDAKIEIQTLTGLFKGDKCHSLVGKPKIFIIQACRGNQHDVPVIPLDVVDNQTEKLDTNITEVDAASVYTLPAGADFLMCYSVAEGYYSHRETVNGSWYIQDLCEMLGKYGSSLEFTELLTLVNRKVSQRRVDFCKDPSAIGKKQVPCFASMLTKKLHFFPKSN
Briefly: Inhibition of recombinant human caspase 6 using VEHDGG substrate at up to 20 uM after 3 hrs. A digest of the protocol: as §2

Another experiment has as its target T5, Caspase-7 (Homo sapiens) (UniProt P55210).
T5 sequence (whole entry): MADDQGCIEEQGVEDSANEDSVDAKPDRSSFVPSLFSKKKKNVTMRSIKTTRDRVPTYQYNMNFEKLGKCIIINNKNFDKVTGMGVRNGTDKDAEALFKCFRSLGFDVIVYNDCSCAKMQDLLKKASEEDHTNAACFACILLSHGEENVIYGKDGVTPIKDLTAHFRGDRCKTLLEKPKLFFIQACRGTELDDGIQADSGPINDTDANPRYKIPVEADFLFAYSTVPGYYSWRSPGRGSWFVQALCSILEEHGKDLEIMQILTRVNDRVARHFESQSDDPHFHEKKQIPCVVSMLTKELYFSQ
Briefly: Inhibition of recombinant human caspase 7 using DEVDAA substrate at up to 20 uM after 3 hrs. A digest of the protocol:
as §2

The target of experiment [2] is Cathepsin S (Homo sapiens) (UniProt P25774). Briefly: Inhibition of recombinant human cathepsin S using RTLTAK substrate at up to 20 uM after 3 hrs. An outline of the steps: (§3)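 Each protease was preincubated 30 min at 25 °C with compound in its assay buffer. Peptide substrate was then added and the reaction ran 3 h at 25 °C before quenching with SDS/EDTA/iodoacetate. Substrate-to-product conversion (%) was read by microfluidic electrophoresis. Compounds were tested in singlicate as 12-point 3-fold dilutions from 20 μM to 0.1 nM. IC50 was taken as the concentration giving 50% of no-compound control activity.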

A further experiment deals with Furin (Homo sapiens) (UniProt P09958). Nature of the experiment: Inhibition of recombinant human furin using RRVKRSLD substrate at up to 20 uM after 3 hrs. A digest of the protocol:
as §3

A word on the IC50: it is the concentration at which inhibition is half-maximal. As usually defined, the inhibition is how much of the control response was suppressed.

Macrophage metalloelastase (Homo sapiens), sequence (P39900 106-470 limits assumed): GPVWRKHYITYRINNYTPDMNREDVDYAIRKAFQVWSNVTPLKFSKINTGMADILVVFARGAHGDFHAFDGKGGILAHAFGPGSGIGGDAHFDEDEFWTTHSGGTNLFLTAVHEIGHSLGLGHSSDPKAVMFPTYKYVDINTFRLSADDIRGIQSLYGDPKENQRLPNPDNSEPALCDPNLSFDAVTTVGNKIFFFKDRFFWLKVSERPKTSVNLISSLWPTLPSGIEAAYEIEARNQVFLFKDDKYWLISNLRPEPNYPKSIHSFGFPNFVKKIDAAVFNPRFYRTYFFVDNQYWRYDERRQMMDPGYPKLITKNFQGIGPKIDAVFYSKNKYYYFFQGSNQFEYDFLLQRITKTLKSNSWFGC
Cathepsin S (Homo sapiens), sequence (P25774 115-331 limits assumed): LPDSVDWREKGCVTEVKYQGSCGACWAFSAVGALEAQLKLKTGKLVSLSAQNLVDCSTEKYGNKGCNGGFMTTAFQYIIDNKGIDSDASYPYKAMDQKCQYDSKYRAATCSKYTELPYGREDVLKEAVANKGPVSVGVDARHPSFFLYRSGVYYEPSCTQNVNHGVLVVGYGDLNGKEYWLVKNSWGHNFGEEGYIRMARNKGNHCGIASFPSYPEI
Furin (Homo sapiens), sequence (P09958 whole entry): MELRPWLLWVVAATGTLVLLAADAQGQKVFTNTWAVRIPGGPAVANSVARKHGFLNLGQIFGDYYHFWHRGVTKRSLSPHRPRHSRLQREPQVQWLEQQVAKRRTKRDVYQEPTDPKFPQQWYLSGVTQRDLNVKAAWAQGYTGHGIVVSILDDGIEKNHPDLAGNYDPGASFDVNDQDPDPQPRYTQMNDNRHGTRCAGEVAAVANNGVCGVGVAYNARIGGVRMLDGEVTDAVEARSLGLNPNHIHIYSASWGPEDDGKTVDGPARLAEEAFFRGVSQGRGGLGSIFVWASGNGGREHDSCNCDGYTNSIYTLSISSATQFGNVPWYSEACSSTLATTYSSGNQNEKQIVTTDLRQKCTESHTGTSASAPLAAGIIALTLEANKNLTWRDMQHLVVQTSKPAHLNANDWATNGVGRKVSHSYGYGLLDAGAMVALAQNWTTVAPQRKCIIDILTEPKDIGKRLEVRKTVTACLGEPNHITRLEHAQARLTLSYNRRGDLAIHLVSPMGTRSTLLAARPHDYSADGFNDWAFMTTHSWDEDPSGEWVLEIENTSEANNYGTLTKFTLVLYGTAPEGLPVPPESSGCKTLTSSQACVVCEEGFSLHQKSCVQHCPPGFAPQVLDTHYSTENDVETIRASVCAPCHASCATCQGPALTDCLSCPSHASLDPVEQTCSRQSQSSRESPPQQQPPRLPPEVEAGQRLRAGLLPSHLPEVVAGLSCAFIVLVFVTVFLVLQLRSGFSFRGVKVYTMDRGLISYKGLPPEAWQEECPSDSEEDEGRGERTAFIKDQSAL
Cytochrome P450 2C19, sequence (P33261 whole entry): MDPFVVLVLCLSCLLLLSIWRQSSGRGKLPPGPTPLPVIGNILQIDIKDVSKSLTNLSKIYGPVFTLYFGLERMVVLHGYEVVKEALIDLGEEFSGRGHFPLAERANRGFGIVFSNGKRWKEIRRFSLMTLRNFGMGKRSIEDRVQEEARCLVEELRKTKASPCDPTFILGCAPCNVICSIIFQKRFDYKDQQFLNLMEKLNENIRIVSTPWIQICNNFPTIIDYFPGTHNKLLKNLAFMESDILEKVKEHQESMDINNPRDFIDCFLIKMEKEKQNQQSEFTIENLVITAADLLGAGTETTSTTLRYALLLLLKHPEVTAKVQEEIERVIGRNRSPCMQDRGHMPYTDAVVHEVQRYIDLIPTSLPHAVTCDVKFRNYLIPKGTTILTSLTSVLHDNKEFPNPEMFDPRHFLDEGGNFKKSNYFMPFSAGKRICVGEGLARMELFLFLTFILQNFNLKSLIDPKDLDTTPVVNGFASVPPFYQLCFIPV

Regarding `Cn1c(=O)n(Cc2ccc(C(=O)O)cc2)c(=O)c2cc(C#CCc3ccccc3)ccc21`, the 50% inhibitory concentration (IC50) against Cytochrome P450 1A2 and at Cytochrome P450 2C19 was more than 2.5 µM in each case.
`Cc1ccc(CSc2nc(O)c3c(n2)CCC3)cc1`: the inhibition in experiment [1] is more than 10%; on Caspase-3 (Homo sapiens) it was less than 10%; on Caspase-5 (Homo sapiens), more than 10%; at Caspase-6 (Homo sapiens), less than 10%; at Caspase-7 (Homo sapiens), less than 10%; in experiment [2], less than 10%. Also, the inhibition on Furin (Homo sapiens) is less than 10%.
As to `COC(=O)c1ccc(CSc2nc3c(c(=O)[nH]2)CCC3)cc1`, the inhibition was more than 10% in experiment [1]; less than 10% on Caspase-3 (Homo sapiens); less than 10% at Caspase-5 (Homo sapiens); less than 10% at Caspase-6 (Homo sapiens); less than 10% at Caspase-7 (Homo sapiens); less than 10% in experiment [2]. Moreover, the inhibition at Furin (Homo sapiens) was less than 10%. The IC50 at Cytochrome P450 1A2 and at Cytochrome P450 2C19 was more than 20 µM in each case.
Regarding `Oc1nc(SCc2ccc(Cl)cc2)nc2c1CCC2`, the inhibition was more than 10% in experiment [1]; less than 10% at Caspase-3 (Homo sapiens); less than 10% at Caspase-5 (Homo sapiens); less than 10% at Caspase-6 (Homo sapiens); less than 10% at Caspase-7 (Homo sapiens); less than 10% in experiment [2]. In addition, on Furin (Homo sapiens), the inhibition is less than 10%. For the same molecule, the half-maximal inhibitory concentration (IC50) came to 8.6 µM on Cytochrome P450 1A2 and 6.5 µM on Cytochrome P450 2C19.
Turning to `Cc1cc(CNC(=O)c2cc(C(=O)NCc3ccc(F)c(C)c3)ncn2)ccc1F`, the IC50 on Cytochrome P450 1A2 and against Cytochrome P450 2C19 was more than 20 µM throughout.

For the origin of these results see ChEMBL document CHEMBL3352788, “Characterization of selective exosite-binding inhibitors of matrix metalloproteinase 13 that prevent articular cartilage degradation in vitro” (J Med Chem, 2014).
